Data on three molecules can be found in ChEMBL document CHEMBL3774372, “Design, physico-chemical properties and biological evaluation of some new N-[(phenoxy)alkyl]- and N-{2-[2-(phenoxy)ethoxy]ethyl}aminoalkanols as anticonvulsant agents” (Bioorg Med Chem, 2016).

The subject of series [1] is Rattus norvegicus. Briefly: Anticonvulsant activity in pilocarpine-induced status epilepticus Sprague-Dawley rat model at 100 mg/kg, ip after 0.5 hrs during post stage 3 seizure. Type of series: functional, organism-based. The procedure, abridged:
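Rats given pilocarpine 50 mg/kg ip and observed to first convulsive seizure (Racine stage 3–5, time zero); test drug then given ip in 0.5% methylcellulose. Efficacy = halting further stage 3–5 convulsive seizures; scored protected/tested, time after first stage 3 seizure.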

Series [2] deals with Mus musculus. Briefly: Anticonvulsant activity in mouse assessed as protection against 6 Hz psychomotor seizure at 50 mg/kg, ip after 2 hrs. Format: functional, organism-based. Put shortly: (§1)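 Suspension in 0.5% methylcellulose given ip to mice; corneal stimulation with 0.2 ms monopolar rectangular pulses at 6 Hz for 3 s from a constant current device, mice restrained then released to observation cage. Protected if normal exploratory behaviour resumed within 10 s of stimulation. Scored as protected/tested, 4 mice per group.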

Series [3] deals with Neurotensin receptor type 1 (Homo sapiens) (UniProt P30989). Briefly: Displacement of [125I]Tyr3-neurotensin from human recombinant NT1 receptor expressed in CHO cells at 10^-5 M. Format: cell-based. Put shortly: (§2)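 Radioligand binding screen run at a single test concentration of 10^-5 M. Each target used its stated receptor source (human recombinant CHO or HEK-293 cells, endogenous cell lines, or rat tissue membranes) with the listed radioligand.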
Sequence of Neurotensin receptor type 1 (Homo sapiens) (P30989 whole entry): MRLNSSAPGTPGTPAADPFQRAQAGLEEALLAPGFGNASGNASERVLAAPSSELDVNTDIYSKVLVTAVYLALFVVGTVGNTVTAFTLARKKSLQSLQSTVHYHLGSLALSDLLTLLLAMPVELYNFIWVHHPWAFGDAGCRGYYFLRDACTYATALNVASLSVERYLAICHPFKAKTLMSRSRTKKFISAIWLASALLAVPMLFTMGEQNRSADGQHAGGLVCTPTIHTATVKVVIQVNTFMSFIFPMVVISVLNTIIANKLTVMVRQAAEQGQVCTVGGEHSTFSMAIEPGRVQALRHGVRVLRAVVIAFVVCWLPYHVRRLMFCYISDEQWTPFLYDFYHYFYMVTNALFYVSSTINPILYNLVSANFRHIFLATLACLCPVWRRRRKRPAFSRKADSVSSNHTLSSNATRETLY
(In a radioligand displacement assay an active substance lowers the binding of a labelled ligand.)

The test system of series [4] is Mus musculus. Kind of series: Anticonvulsant activity in mouse assessed as protection against 6 Hz psychomotor seizure at 20 mg/kg, ip after […]. Type of series: functional, organism-based.
The test system of series [5] is Rattus norvegicus. Kind of series: Anticonvulsant activity in rat assessed as protection against maximal electric shock-induced seizures at 30 mg/kg, po measured after […]. Format: functional, organism-based.
For series [6], the target named is Small conductance calcium-activated potassium channel (Rattus norvegicus) (UniProt P70604+P70606+P70605). Briefly: Displacement of [125I]apamin from rat cerebral cortex small conductance calcium-activated potassium channel at 10^-5 M. Type of series: tissue-based. Put shortly: as §2
Series [7] deals with Melatonin receptor type 1A (Homo sapiens) (UniProt P48039). Briefly: Displacement of [125I]2-iodomelatonin from human recombinant ML1A receptor expressed in CHO cells at 10^-5 M. Format: cell-based. The procedure, abridged: as §2
Sequence of Melatonin receptor type 1A (Homo sapiens) (P48039 whole entry): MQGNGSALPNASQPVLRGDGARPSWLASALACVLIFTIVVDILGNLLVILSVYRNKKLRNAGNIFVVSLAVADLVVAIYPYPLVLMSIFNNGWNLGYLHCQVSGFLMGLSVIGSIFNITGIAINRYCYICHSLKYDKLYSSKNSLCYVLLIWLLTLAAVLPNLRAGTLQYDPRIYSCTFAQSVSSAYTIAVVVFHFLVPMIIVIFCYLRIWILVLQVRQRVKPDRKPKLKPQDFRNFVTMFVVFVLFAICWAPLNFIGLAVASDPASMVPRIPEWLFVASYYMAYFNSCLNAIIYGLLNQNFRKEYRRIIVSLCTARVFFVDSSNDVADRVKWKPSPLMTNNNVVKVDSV
The test system of series [8] is Mus musculus. Kind of series: Anticonvulsant activity in mouse assessed as protection against 6 Hz psychomotor seizure at 20 mg/kg, ip after 1 hr. Type of series: functional, organism-based. The procedure, abridged: as §1
Series [9] deals with Adenosine receptor A1 (Homo sapiens) (UniProt P30542). Kind of series: Displacement of [3H]DPCPX from human recombinant adenosine A1 receptor expressed in CHO cells at 10^-5 M. Type of series: cell-based. Put shortly:
as §2

Series [10] has as its system Mus musculus. Briefly: Anticonvulsant activity in mouse assessed as protection against 6 Hz psychomotor seizure at 20 mg/kg, ip after 4 hrs. Format: functional, organism-based. The procedure, abridged:
as §1

The subject of series [11] is Mus musculus. Briefly: Anticonvulsant activity in mouse assessed as protection against 6 Hz psychomotor seizure at 20 mg/kg, ip after 0.5 hrs. Format: functional, organism-based. Put shortly:
as §1

Series [12] concerns Mus musculus. Kind of series: Analgesic activity in mouse assessed as reduction in AUC of formalin-induced licking time during acute phase at 13 mg/kg, ip relative to control. Format: functional. Put shortly: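 Formalin injected into a mouse hindlimb; total licking time taken as pain intensity. Compound given ip at 13 mg/kg as a suspension in 0.5% methylcellulose; vehicle-only animals served as controls.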

For series [13], the system named is Mus musculus. Briefly: AUC (0 to infinity) in CD1 mouse plasma at 1 mg/kg, iv measured up to 240 mins by LC/ESI-MS/MS analysis. Type of series: ADME, organism-based. On the set-up: dose 1 mg/kg, time infinity, route intravenous. As to conditions: in vivo, 4 h.
For series [14], the system named is Mus musculus. Kind of series: Volume of distribution in steady state in CD1 mouse plasma at 1 mg/kg, iv measured up to 240 mins by LC/ESI-MS/MS analysis. Format: ADME, organism-based. As to conditions: in vivo, 4 h.
Series [15] concerns Mus musculus. Kind of series: Half life in CD1 mouse plasma at 12.92 mg/kg, ip measured up to 240 mins by LC/ESI-MS/MS analysis. Format: ADME, organism-based. As to conditions: in vivo, 4 h.
Series [16] is described as follows: Ratio of drug level in brain to plasma in CD1 mouse at 1 mg/kg, iv administered as single dose measured after 5 mins by LC/ESI-MS/MS analysis. Type of series: ADME, organism-based. As to conditions: brain and plasma, read-out: BPR.
For series [17], the system named is Mus musculus. Briefly: Neurotoxicity in mouse at 30 mg/kg, ip after 4 hrs by rotarod test. Format: toxicity, organism-based. As to conditions: in vivo. The procedure, abridged: (§3)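 Mice were dosed ip with compound suspended in 0.5% methylcellulose. Rotarod: a 1 in. knurled rod turning at 6 rpm. Neurotoxicity was scored as failure to stay on the rod for at least 1 min in each of three trials. Results are given as the number of animals affected out of the number tested.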

Series [18] in a line: Half life in CD1 mouse plasma at 1 mg/kg, iv measured up to 240 mins by LC/ESI-MS/MS analysis. Type of series: ADME, organism-based. The procedure, abridged: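 Male CD1 mice, fasted overnight, were dosed iv at 1 mg/kg. Under ketamine/xylazine, blood was collected at 0, 5, 15, 30, 60, 120 and 240 min, one sample per animal, four mice per time point. Plasma concentrations were measured by LC/ESI-MS/MS. Terminal t1/2 was taken as 0.693/kz, with kz from log-linear regression, using non-compartmental analysis.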

Series [19] can be described thus: Ratio of drug level in brain to plasma in CD1 mouse at 12.92 mg/kg, ig administered as single dose measured after 60 mins by LC/ESI-MS/MS analysis. The following applies: brain and plasma, po, read-out: BPR. Format: ADME, organism-based.
A short description of series [20]: AUC (0 to infinity) in CD1 mouse brain at 12.92 mg/kg, ip measured up to 240 mins by LC/ESI-MS/MS analysis. The arrangement: dose 12.92 mg/kg, route intraperitoneal, time infinity. Format: ADME, organism-based.
Series [21] relates to Mus musculus. Briefly: Neurotoxicity in mouse at 300 mg/kg, ip after 0.5 hrs by rotarod test. Type of series: toxicity, organism-based. The following applies: in vivo. Put shortly: as §3
The nature of series [22]: in vitro. As to conditions: mouse, liver microsomes.
A short description of series [23]: Ratio of drug level in brain to plasma in CD1 mouse at 1 mg/kg, iv administered as single dose measured after 120 mins by LC/ESI-MS/MS analysis. Format: ADME, organism-based. As to conditions: brain and plasma, read-out: BPR.
Series [24] is described as follows: Ratio of drug level in brain to plasma in CD1 mouse at 1 mg/kg, iv administered as single dose measured after 60 mins by LC/ESI-MS/MS analysis. Type of series: ADME, organism-based. The following applies: brain and plasma, read-out: BPR.
For series [25], the system named is Mus musculus. Briefly: AUMC (0 to infinity) in CD1 mouse plasma at 12.92 mg/kg, ip measured up to 240 mins by LC/ESI-MS/MS analysis. Type of series: ADME, organism-based. As to conditions: in vivo, 4 h.
For series [26], the system named is Mus musculus. Kind of series: Cmax in CD1 mouse plasma at 12.92 mg/kg, ip measured up to 240 mins by LC/ESI-MS/MS analysis. Type of series: ADME, organism-based. The arrangement: dose 12.92 mg/kg, route intraperitoneal. As to conditions: in vivo, 4 h.
Series [27] can be described thus: Cmax in CD1 mouse brain at 12.92 mg/kg, ip measured up to 240 mins by LC/ESI-MS/MS analysis. On the set-up: dose 12.92 mg/kg, route intraperitoneal. Type of series: ADME, organism-based.
In series [28] the test system is Mus musculus. Kind of series: Tmax in CD1 mouse plasma at 12.92 mg/kg, ip measured up to 240 mins by LC/ESI-MS/MS analysis. Format: ADME, organism-based. As to conditions: in vivo, 4 h.
A short description of series [29]: Cmax in CD1 mouse brain at 1 mg/kg, iv measured up to 240 mins by LC/ESI-MS/MS analysis. Format: ADME, organism-based. On the set-up: dose 1 mg/kg, route intravenous.
A short description of series [30]: Ratio of drug level in brain to plasma in CD1 mouse at 12.92 mg/kg, ip administered as single dose measured after 120 mins by LC/ESI-MS/MS analysis. Type of series: ADME, organism-based. The following applies: brain and plasma, read-out: BPR.
Series [31] deals with Rattus norvegicus. Briefly: Toxicity in pilocarpine-induced status epilepticus Sprague-Dawley rat model assessed as average weight change at 100 mg/kg, ip measured 24 hrs post first stage 3 seizure. Format: organism-based. As to conditions: in vivo.
The nature of series [32]: Ratio of drug level in brain to plasma in CD1 mouse at 1 mg/kg, iv administered as single dose measured after 15 mins by LC/ESI-MS/MS analysis. Format: ADME, organism-based. As to conditions: brain and plasma, read-out: BPR.

The source made the active and inactive calls. The calls are words filed in the database; no cut-off is given here.

Sequence of Adenosine receptor A1 (Homo sapiens) (P30542 whole entry): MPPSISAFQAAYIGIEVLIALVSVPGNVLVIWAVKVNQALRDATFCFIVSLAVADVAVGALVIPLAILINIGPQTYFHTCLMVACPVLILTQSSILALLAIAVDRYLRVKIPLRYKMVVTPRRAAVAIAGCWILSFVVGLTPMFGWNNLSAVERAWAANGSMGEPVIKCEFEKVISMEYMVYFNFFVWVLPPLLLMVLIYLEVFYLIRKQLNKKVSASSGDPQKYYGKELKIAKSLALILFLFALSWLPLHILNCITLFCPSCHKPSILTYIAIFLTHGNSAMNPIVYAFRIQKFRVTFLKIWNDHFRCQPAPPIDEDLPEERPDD

The term inhibition denotes the change of the read-out against control, counted positive when it falls. On to `Cc1cccc(C)c1OCCOCCN[C@H](C)CO`, for which the result in series [1] and in series [2] was inactive. In [3], the inhibition is -4.2%.
For `Cc1cccc(C)c1OCCOCCN[C@@H](C)CO`, the result in series [4], in [5], in [8], in series [10] and in series [11] was inactive. Also, the inhibition in series [6] is -0.9%; in [7] it was -7.5%; in series [9], -6.9%.
What is called inhibition in vivo is the share of the control response that was lost under treatment. By AUC is commonly meant the area under the concentration-time curve, a measure of exposure. As a reminder, the Vdss is the apparent volume that relates the amount in the body to the concentration in plasma or blood. A higher Vdss goes with extensive tissue distribution. Usually half-life stands for how long it takes for the measured level to halve. Higher therefore signals slow decline. One may read the AUC(0-inf) as the area under the concentration-time curve extrapolated to infinity. A word on the microsomal CLint: it is the capacity of the preparation to metabolise the compound, expressed as a volume cleared per time. Lower therefore signals slow turnover. Usually Cmax stands for the peak of the concentration-time curve. One may read the Tmax as the time at which the peak concentration occurs. In the case of `Cc1cccc(C)c1OCCOCCN[C@H](C)CO.Cl`, in [12], the inhibition in vivo at 13 mg/kg was found to be 54.9%. Besides, in series [13], the area under the curve (AUC) was determined as 1030 ng·h/mL. Besides, the Vdss in series [14] was 0.8997 L/kg. Further, in series [15], the t1/2 worked out at 77.2 min. For the same molecule, the Kp at 5 min in series [16] was 5.27. Further, the Activity entry in series [17] was “Non-toxic”; in series [21], “Toxic”; in series [31], 17.5 g. In addition, the half-life in series [18] amounted to 51.5 min. The Kp at 1 h in [19] is 5.95; in series [24], 3.58. In addition, the area under the curve AUC(0-inf) in series [20] came out at 2160 ng·h/mL. The same molecule showed an intrinsic metabolic clearance (microsomal CLint) at 20 µM in series [22] of 47 µL/min/mg. Moreover, the Kp at 2 h in series [23] came out at 6.66; in series [30], 2.86. The AUMC in series [25] amounted to 1280 ng·h²/mL. The Cmax in [26] was determined as 1190 ng/mL; in [27], 2360 ng/mL; in series [29], 11500 ng/mL. For the same molecule, the Tmax in series [28] is listed as 5 min. In [32], the Kp at […] came out at 5.36.
